Laboratory results published in ChEMBL document CHEMBL1153359, “Synthesis and biological evaluation of N4-(hetero)arylsulfonylquinoxalinones as HIV-1 reverse transcriptase inhibitors” (Bioorg Med Chem, 2009).

Test system: Human immunodeficiency virus 1
Assay: Inhibition of HIV1 replication in human 293T cells preincubated 15 mins prior to infection measured after 48 hrs postinfection by luciferase reporter gene assay
Format: functional, organism-based
Conditions: Human immunodeficiency virus 1, HEK-293T
Method in brief: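 Pseudotyped virus was made by co-transfecting 293 cells with the env-deficient HIV-1 luciferase vector pNL4-3.luc.R-E- and a VSV-G plasmid (modified calcium phosphate method). 293ET target cells were seeded at 6 × 10⁴ per well the day before infection. Compound was added 15 min before the VSVG/HIV-1 virus, with a solvent-only control. Cells were lysed 48 h post-infection.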

Row | SMILES | IC50
1 | COC(=O)c1sccc1S(=O)(=O)N1c2cc(Cl)ccc2NC(=O)C1C (stereo unspecified) | 200 nM
2 | CCC1C(=O)Nc2ccc(Cl)cc2N1S(=O)(=O)c1ccsc1C(=O)OC (stereo unspecified) | 6300 nM
3 | CC1C(=O)Nc2ccc(F)cc2N1S(=O)(=O)c1cc(Cl)sc1Cl (stereo unspecified) | > 100000 nM
4 | COC(=O)c1sccc1S(=O)(=O)N1c2cc(F)ccc2NC(=O)C1CCSC (stereo unspecified) | > 100000 nM
5 | COC(=O)c1sccc1S(=O)(=O)N1CC(=O)Nc2cc(C(F)(F)F)ccc21 | > 100000 nM
6 | O=C1CN(S(=O)(=O)c2cccc3cccnc23)c2ccc(C(F)(F)F)cc2N1 | > 100000 nM
7 | COC(=O)c1sccc1S(=O)(=O)N1CC(=O)Nc2ccc(F)cc21 | 2020 nM
8 | O=C1CN(S(=O)(=O)c2cccc3cccnc23)c2cc(Cl)ccc2N1 | 330 nM
9 | Cc1cn([C@H]2C[C@H](N=[N+]=[N-])[C@@H](CO)O2)c(=O)[nH]c1=O [ZIDOVUDINE] | 48 nM
10 | COC(=O)c1sccc1S(=O)(=O)N1c2cc(F)ccc2NC(=O)C1C (stereo unspecified) | 200 nM
11 | CC1C(=O)Nc2ccc(F)cc2N1S(=O)(=O)c1cccc2cccnc12 (stereo unspecified) | 7000 nM
12 | CC1C(=O)Nc2ccc(F)cc2N1S(=O)(=O)c1ccc([N+](=O)[O-])cc1 (stereo unspecified) | > 100000 nM
13 | CCC1C(=O)Nc2ccc(Cl)cc2N1S(=O)(=O)c1cccc2cccnc12 (stereo unspecified) | > 100000 nM
14 | CCC1C(=O)Nc2ccc(F)cc2N1S(=O)(=O)c1ccsc1C(=O)OC (stereo unspecified) | 5000 nM
15 | O=C1CN(S(=O)(=O)c2cccc3cccnc23)c2cc(F)ccc2N1 | 980 nM
16 | COC(=O)CC1C(=O)Nc2ccc(F)cc2N1S(=O)(=O)c1ccsc1C(=O)OC (stereo unspecified) | > 100000 nM
17 | COC(=O)c1sccc1S(=O)(=O)N1CC(=O)Nc2ccc(Cl)cc21 | 830 nM
18 | N#Cc1cccc(S(=O)(=O)N2CC(=O)Nc3ccc(F)cc32)c1 | > 100000 nM
19 | CC1C(=O)Nc2ccc(Cl)cc2N1S(=O)(=O)c1cccc2cccnc12 (stereo unspecified) | 650 nM
20 | O=C1Nc2ccc(Cl)cc2[C@@](C#CC2CC2)(C(F)(F)F)O1 [EFAVIRENZ] | 1.3 nM
21 | CC1C(=O)Nc2ccc(F)cc2N1S(=O)(=O)c1cccc(C#N)c1 (stereo unspecified) | 55000 nM
